SMILES strings stand for the structures.

For one compound, Rate, Lag time and Kd results are on record in ChEMBL document CHEMBL1121797, “Studies on chiral interactions of 1-(2,5-dimethoxy-4-methylphenyl)-2-aminopropane and the corresponding N-hydroxy metabolites with cytochrome P-450” (J Med Chem, 1981).

The nature of data set [1]: Extent rates of formation of metabolic intermediate Cytochrome P-450 at compound concentration of 15-180 uM. The format is ADME. In short, it runs like this: (§1)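 Rabbit liver microsomes at 2 mg protein/mL with 0.1 mM EDTA, 37 °C, NADPH-dependent. Substrate tested at several concentrations. ΔA457–500 nm followed against time. Rate is the initial slope per nmol P-450 per min; extent is the plateau absorbance. Runs disturbed by a transient 450-nm species were discarded.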

Data set [2] can be described thus: Lag time between the addition of compound (30 uM) and the first appearance of chromophore. The format is ADME. An outline of the steps: (§2)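 Rabbit liver microsomes at 2 mg protein/mL with 0.1 mM EDTA, 37 °C, substrate 30 μM. Complex formation started with 0.4 mM NADPH and followed by dual-wavelength absorbance, 457 vs 500 nm. Initial rate is the initial slope, ΔA×10^4 per nmol P-450 per min. Extent is the plateau absorbance. Lag is the time from NADPH addition to first 457-nm chromophore. Triplicate or single runs.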

The nature of data set [3]: Initial rates of formation of metabolic intermediate Cytochrome P-450 at compound concentration of 15-180 uM. It is filed as ADME. In short, it runs like this: as §1
Data set [4] can be described thus: Initial rates of formation of metabolic intermediate Cytochrome P-450 at compound concentration of 30 uM. It is filed as ADME. In short, it runs like this: as §2
For the next data set, the target named is Cytochrome P450 2C19 (Homo sapiens, UniProt P33261). In words: Apparent binding affinity of compound (15.0-45.0 uM) in Cytochrome P450 binding. The format is ADME, Oryctolagus cuniculus. To be noted: read-out: Ks.
The nature of data set [5]: Extent rates of formation of metabolic intermediate Cytochrome P-450 at compound concentration of 30 uM. The format is ADME. In short, it runs like this: as §2

Sequence of Cytochrome P450 2C19 (P33261 whole entry): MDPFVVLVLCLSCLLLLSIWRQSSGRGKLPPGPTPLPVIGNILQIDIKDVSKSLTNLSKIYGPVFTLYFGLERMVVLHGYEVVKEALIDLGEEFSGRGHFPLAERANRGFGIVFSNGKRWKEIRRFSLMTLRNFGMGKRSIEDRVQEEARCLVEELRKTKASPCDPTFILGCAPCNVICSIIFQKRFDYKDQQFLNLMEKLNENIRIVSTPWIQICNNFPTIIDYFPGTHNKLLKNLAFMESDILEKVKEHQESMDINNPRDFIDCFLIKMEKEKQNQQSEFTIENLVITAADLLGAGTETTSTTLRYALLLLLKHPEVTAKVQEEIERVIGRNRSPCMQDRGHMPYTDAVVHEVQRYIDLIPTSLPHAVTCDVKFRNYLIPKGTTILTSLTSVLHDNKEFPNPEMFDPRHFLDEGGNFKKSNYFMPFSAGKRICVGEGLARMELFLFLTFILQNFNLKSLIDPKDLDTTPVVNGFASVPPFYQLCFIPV

On to `COc1cc(C[C@H](C)NO)c(OC)cc1C`, for which the Rate in data set [1] is on record as 34; in data set [3] it was 66; in data set [4], 211; in data set [5], 161. The compound also displayed a Lag time in data set [2] of 0 s. For the same compound, the Kd on Cytochrome P450 2C19 worked out at 68 µM.
